One test has as its system HCT-15. Briefly: Antiproliferative activity against human HCT15 cells after 24 hrs by WST-1 assay. It is filed as functional, cell-based. Conditions: HCT-15, 24 h. Summed up: (§1)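 WST-1 viability assay. Cells seeded at 5 × 10^3 per well and grown 24 h, then given lissoclibadins at 0.1−40 μM (etoposide 1.0−100 μM) in triplicate for 24 h. WST-1 added and absorbance read 4 h later at 450 nm, background subtracted at 650 nm. Viability expressed as % of control; IC50 taken as 50% inhibition of viability. Three experiments, mean ± SD.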

The test system of another test is HeLa S3. Briefly: Antiproliferative activity against human HeLaS3 cells after 24 hrs by WST-1 assay. Conditions: HeLa S3, 24 h. The test is classed as functional, cell-based. A digest of the protocol:
as §1
Background: Tetrazolium dyes change colour on reduction, which living cells bring about.

What is called IC50 is the point on the concentration scale where inhibition reaches its midpoint. Lower therefore signals greater potency in that assay. Turning to `COc1cc(CCN(C)C)c2sc3c(O)c(OC)cc(CCN(C)C)c3ssc2c1O` [LISSOCLIBADIN 4], the IC50 came to 17.2 µM in the test with HCT-15 and 17.8 µM in the test with HeLa S3.
As for `COc1cc(CCN(C)C)c2c(c1O)SSc1c(CCN(C)C)cc(OC)c(O)c1SS2` [LISSOCLIBADIN 7], the IC50 amounted to 15.7 µM in the test with HCT-15 and 14.2 µM in the test on HeLa S3.

The record behind these values is ChEMBL document CHEMBL4052605, “Lissoclibadin 1, a Polysulfur Aromatic Alkaloid from the Indonesian Ascidian Lissoclinum cf. badium, Induces Caspase-Dependent Apoptosis in Human Colon Cancer Cells and Suppresses Tumor Growth in Nude Mice” (J Nat Prod, 2017).
